According to ChEMBL document CHEMBL1132629, “Synthesis and anti-HIV and anti-HBV activities of 2'-fluoro-2', 3'-unsaturated L-nucleosides” (J Med Chem, 1999):

What was measured:
[1] = tested on: Hepatitis B virus; assay: The EC50 value was measured on hepatitis B virus; assay type: functional, organism-based
Outline: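 Anti-HBV activity assayed in 2.2.15 cells; EC50 (μM) reported.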

[2] = tested on: PBMC; assay: Cytotoxicity was evaluated in human peripheral blood mononuclear (PBM) cells
[3] = tested on: CCRF-CEM; assay: Cytotoxicity was evaluated in CEM cells; conditions: Homo sapiens
[4] = tested on: Human immunodeficiency virus 1; assay: Evaluated for anti-HIV activity; assay type: functional, organism-based
Outline: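 Human peripheral blood mononuclear (PBM) cells infected with HIV-1; antiviral potency reported as EC50 (μM); AZT run as positive control.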

[5] = tested on: Vero; assay: Inhibitory activity was evaluated in Vero cells.; assay type: functional, cell-based; conditions: Chlorocebus sabaeus

| SMILES | EC50 [1] [µM] | EC50 [4] [µM] | IC50 [2] [µM] | IC50 [3] [µM] | IC50 [5] [µM] |
| --- | --- | --- | --- | --- | --- |
| Nc1nc(=O)n([C@H]2O[C@@H](CO)C=C2F)cc1F | 0.225 | 0.17 | > 100 | > 100 | > 100 |
| Nc1ccn([C@H]2O[C@@H](CO)C=C2F)c(=O)n1 | 0.18 | 0.51 | > 100 | > 100 | > 100 |
| O=c1ccn([C@H]2O[C@@H](CO)C=C2F)c(=O)[nH]1 | > 10 | > 100 | > 100 | > 100 | > 100 |
| Nc1ccn([C@@H]2O[C@@H](CO)C=C2F)c(=O)n1 | > 10 | > 100 | > 100 | > 100 | > 100 |
| O=c1ccn([C@@H]2O[C@@H](CO)C=C2F)c(=O)[nH]1 | > 10 | > 100 | > 100 | > 100 | > 100 |
| Cc1cn([C@H]2O[C@@H](CO)C=C2F)c(=O)[nH]c1=O | > 10 | > 100 | > 100 | > 100 | > 100 |
| Cc1cn([C@H]2C[C@H](N=[N+]=[N-])[C@@H](CO)O2)c(=O)[nH]c1=O [ZIDOVUDINE] | > 10 |  | > 100 |  |  |
| Cc1cn([C@@H]2O[C@@H](CO)C=C2F)c(=O)[nH]c1=O | > 10 | > 100 | > 100 | > 100 | > 100 |

Further lines, with some results ahead:

| EC50 [1] [µM] | EC50 [4] [µM] | SMILES | IC50 [2] [µM] | IC50 [3] [µM] | IC50 [5] [µM] |
| --- | --- | --- | --- | --- | --- |
| > 10 | > 100 | Nc1nc(F)nc2c1ncn2[C@@H]1O[C@@H](CO)C=C1F | > 100 | > 100 | > 100 |
| > 10 | 76.9 | Nc1nc(O)c2ncn([C@@H]3O[C@@H](CO)C=C3F)c2n1 | > 100 | > 100 | > 100 |
| > 10 | 2.2 | Nc1nc(F)nc2c1ncn2[C@H]1O[C@@H](CO)C=C1F | 25.8 | 19.5 | 173 |
| > 10 | 47.6 | Nc1ncnc2c1ncn2[C@@H]1O[C@@H](CO)C=C1F | > 100 | > 100 | > 100 |
| > 10 | > 100 | OC[C@H]1C=C(F)[C@H](n2cnc3c(O)ncnc32)O1 | > 100 | > 100 | > 100 |
| > 10 | 14.5 | Nc1nc(Cl)c2ncn([C@@H]3O[C@@H](CO)C=C3F)c2n1 | 26.6 | 28.2 | > 100 |
| > 10 | > 100 | Nc1nc(O)c2ncn([C@H]3O[C@@H](CO)C=C3F)c2n1 | > 100 | > 100 | > 100 |
| 1.7 | 1.5 | Nc1ncnc2c1ncn2[C@H]1O[C@@H](CO)C=C1F | > 100 | > 100 | > 100 |
| > 10 | 4.7 | OC[C@H]1C=C(F)[C@@H](n2cnc3c(O)ncnc32)O1 | > 100 | > 100 | > 100 |
| > 10 | > 100 | Nc1nc(=O)n([C@@H]2O[C@@H](CO)C=C2F)cc1F | > 100 | > 100 | > 100 |
| > 10 | > 100 | Nc1nc(Cl)c2ncn([C@H]3O[C@@H](CO)C=C3F)c2n1 | > 100 | > 100 | > 100 |
